Results taken from ChEMBL document CHEMBL3286247, “Expansion of Antibacterial Spectrum of Muraymycins toward Pseudomonas aeruginosa” (ACS Med Chem Lett, 2014).
Converted amounts (≈) assume the structure as drawn.

Experiments:
[1] = Inhibition of Staphylococcus aureus MraY by fluorescence assay
Outline: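 Purified S. aureus MraY was given UDP-MurNAc-dansylpentapeptide as substrate. Formation of dansylated lipid I was followed by fluorescence enhancement (excitation 355 nm, emission 535 nm).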

[2] = system: Pseudomonas aeruginosa; test: Antibacterial activity against clinical isolate Pseudomonas aeruginosa SR27156 assessed as growth inhibition after 20 hrs by microdilution method; format: functional; conditions: SR27156, 20 h
Outline: (§1)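 Broth microdilution per CLSI in cation-adjusted Mueller-Hinton broth, using serial 2-fold compound dilutions. Each strain was inoculated at 5 × 10⁴ CFU per well in 0.1 mL. Plates were incubated at 35 °C for 20 h, and the MIC was then scored.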

[3] = system: Pseudomonas aeruginosa; test: Antibacterial activity against Pseudomonas aeruginosa PAO1 assessed as growth inhibition after 20 hrs by microdilution method; format: functional; conditions: PAO1, 20 h; outline: as §1
[4] = system: Pseudomonas aeruginosa; test: Antibacterial activity against Pseudomonas aeruginosa ATCC 27853 assessed as growth inhibition after 20 hrs by microdilution method; format: functional; conditions: ATCC 27853, 20 h; outline: as §1
[5] = system: Pseudomonas aeruginosa; test: Antibacterial activity against Pseudomonas aeruginosa ATCC 25619 assessed as growth inhibition after 20 hrs by microdilution method; format: functional; conditions: ATCC 25619, 20 h; outline: as §1
[6] = system: Pseudomonas aeruginosa; test: Antibacterial activity against Pseudomonas aeruginosa YY165 deltamexB mutant assessed as growth inhibition after 20 hrs by microdilution method; format: functional; conditions: YY165, 20 h
Outline: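 Broth microdilution per CLSI in cation-adjusted Mueller–Hinton broth; serial 2-fold compound dilutions inoculated with 5 × 10⁴ CFU per well (0.1 mL), incubated 35 °C for 20 h, then MIC scored. Strain YY165 is a MexB deletion mutant lacking the inner-membrane transporter of the MexAB-OprM efflux system.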

| SMILES | IC50 [1] [nM] | MIC [2] [µg/mL] | MIC [3] [µg/mL] | MIC [4] [µg/mL] | MIC [5] [µg/mL] | MIC [6] [µg/mL] |
| --- | --- | --- | --- | --- | --- | --- |
| CCCCCCCCCCCCCCC[C@H](NC(=O)[C@@H](NC(=O)N[C@H](C(=O)O)C(C)C)[C@@H]1CCNC(=N)N1)C(=O)NCCCN[C@H](C(=O)O)[C@H](O[C@@H]1O[C@H](CN)[C@@H](O)[C@H]1O)[C@H]1O[C@@H](n2ccc(=O)[nH]c2=O)[C@H](O)[C@@H]1O | 1.1 | > 64 | > 64 | > 64 | > 64 | > 64 |
| CCCCCCCCCCCCCCC[C@H](NC(=O)[C@@H](NC(=O)N[C@H](C(=O)O)C(C)C)[C@H]1CCNC(=N)N1)C(=O)NCCCN[C@H](C(=O)O)[C@H](O[C@@H]1O[C@H](CN)[C@@H](O)[C@H]1O)[C@H]1O[C@@H](n2ccc(=O)[nH]c2=O)[C@H](O)[C@@H]1O | 0.8 | > 64 | > 64 | > 64 | > 64 | > 64 |
| CCCCCCCCCCCCCCC[C@H](NC(=O)[C@H](CCCNC(=N)N)NC(=O)N[C@H](C(=O)O)C(C)C)C(=O)NCCCN[C@H](C(=O)O)[C@H](O[C@@H]1O[C@H](CN)[C@@H](O)[C@H]1O)[C@H]1O[C@@H](n2ccc(=O)[nH]c2=O)[C@H](O)[C@@H]1O | 0.7 | > 64 | > 64 | > 64 | > 64 | > 64 |
| CCCCCCCCCCCCCCC[C@H](NC(=O)[C@H](CCCN)NC(=O)N[C@H](C(=O)O)C(C)C)C(=O)NCCCN[C@H](C(=O)O)[C@H](O[C@@H]1O[C@H](CN)[C@@H](O)[C@H]1O)[C@H]1O[C@@H](n2ccc(=O)[nH]c2=O)[C@H](O)[C@@H]1O | 0.8 | > 64 | > 64 | > 64 | > 64 | > 64 |
| CCCCCCCCCCCCCCC[C@H](NC(=O)[C@@H](NC(=O)OCc1ccccc1)[C@@H]1CCNC(=N)N1)C(=O)NCCCN[C@H](C(=O)O)[C@H](O[C@@H]1O[C@H](CN)[C@@H](O)[C@H]1O)[C@H]1O[C@@H](n2ccc(=O)[nH]c2=O)[C@H](O)[C@@H]1O | 4.2 | > 64 | > 64 | > 64 | > 64 | > 64 |
| CCCCCCCCCCCCCCC[C@H](NC(=O)[C@@H](N)[C@@H]1CCNC(=N)N1)C(=O)NCCCN[C@H](C(=O)O)[C@H](O[C@@H]1O[C@H](CN)[C@@H](O)[C@H]1O)[C@H]1O[C@@H](n2ccc(=O)[nH]c2=O)[C@H](O)[C@@H]1O | 2.4 | 64 (≈ 69 µM) | > 64 | > 64 | > 64 | 32 (≈ 34.5 µM) |
| CCCCCCCCCCCCCCC[C@H](NC(=O)[C@@H](N)CCCN)C(=O)NCCCN[C@H](C(=O)O)[C@H](O[C@@H]1O[C@H](CN)[C@@H](O)[C@H]1O)[C@H]1O[C@@H](n2ccc(=O)[nH]c2=O)[C@H](O)[C@@H]1O | 3.8 | 32 (≈ 36.1 µM) | 64 (≈ 72.1 µM) | 64 (≈ 72.1 µM) | 32 (≈ 36.1 µM) | 32 (≈ 36.1 µM) |
| CCCCCCCCCCCCCCC[C@H](NC(=O)[C@@H](N)CCCNC(=N)N)C(=O)NCCCN[C@H](C(=O)O)[C@H](O[C@@H]1O[C@H](CN)[C@@H](O)[C@H]1O)[C@H]1O[C@@H](n2ccc(=O)[nH]c2=O)[C@H](O)[C@@H]1O | 2.2 | 16 (≈ 17.2 µM) | 16 (≈ 17.2 µM) | 32 (≈ 34.4 µM) | 8 (≈ 8.61 µM) | 8 (≈ 8.61 µM) |
| CCCCCCCCCCCCCCC[C@H](NC(=O)[C@@H](N)CCCSC)C(=O)NCCCN[C@H](C(=O)O)[C@H](O[C@@H]1O[C@H](CN)[C@@H](O)[C@H]1O)[C@H]1O[C@@H](n2ccc(=O)[nH]c2=O)[C@H](O)[C@@H]1O | 8.5 | 64 (≈ 69.7 µM) | > 64 | 64 (≈ 69.7 µM) | 16 (≈ 17.4 µM) | 16 (≈ 17.4 µM) |
| CCCCCCCCCCCCCCC[C@H](N)C(=O)NCCCN[C@H](C(=O)O)[C@H](O[C@@H]1O[C@H](CN)[C@@H](O)[C@H]1O)[C@H]1O[C@@H](n2ccc(=O)[nH]c2=O)[C@H](O)[C@@H]1O | 2.6 | > 64 | > 64 | > 64 | 32 (≈ 41.4 µM) | 32 (≈ 41.4 µM) |
| CCCCCCCCCCCCCCC[C@H](NC(C)=O)C(=O)NCCCN[C@H](C(=O)O)[C@H](O[C@@H]1O[C@H](CN)[C@@H](O)[C@H]1O)[C@H]1O[C@@H](n2ccc(=O)[nH]c2=O)[C@H](O)[C@@H]1O | 2.7 | 64 (≈ 78.5 µM) | 64 (≈ 78.5 µM) | > 64 | 32 (≈ 39.3 µM) | 32 (≈ 39.3 µM) |
| CCCCCCCCCCCCCCC[C@H](NC(=O)c1ccccc1)C(=O)NCCCN[C@H](C(=O)O)[C@H](O[C@@H]1O[C@H](CN)[C@@H](O)[C@H]1O)[C@H]1O[C@@H](n2ccc(=O)[nH]c2=O)[C@H](O)[C@@H]1O | 29.6 | > 64 | > 64 | > 64 | > 64 | > 64 |
| CCCCCCCCCCCCCCC[C@H](NC(=O)c1ccccn1)C(=O)NCCCN[C@H](C(=O)O)[C@H](O[C@@H]1O[C@H](CN)[C@@H](O)[C@H]1O)[C@H]1O[C@@H](n2ccc(=O)[nH]c2=O)[C@H](O)[C@@H]1O | 6.4 | > 64 | > 64 | > 64 | 64 (≈ 72.9 µM) | > 64 |
| CCCCCCCCCCCCCCC[C@H](NC(=O)c1cccnc1)C(=O)NCCCN[C@H](C(=O)O)[C@H](O[C@@H]1O[C@H](CN)[C@@H](O)[C@H]1O)[C@H]1O[C@@H](n2ccc(=O)[nH]c2=O)[C@H](O)[C@@H]1O | 9.6 | > 64 | > 64 | > 64 | 64 (≈ 72.9 µM) | > 64 |
| CCCCCCCCCCCCCCC[C@H](NC(=O)c1ccncc1)C(=O)NCCCN[C@H](C(=O)O)[C@H](O[C@@H]1O[C@H](CN)[C@@H](O)[C@H]1O)[C@H]1O[C@@H](n2ccc(=O)[nH]c2=O)[C@H](O)[C@@H]1O | 8.1 | > 64 | > 64 | > 64 | 64 (≈ 72.9 µM) | > 64 |
| CCCCCCCCCCCCCCC[C@H](NC(=O)c1ccnnc1)C(=O)NCCCN[C@H](C(=O)O)[C@H](O[C@@H]1O[C@H](CN)[C@@H](O)[C@H]1O)[C@H]1O[C@@H](n2ccc(=O)[nH]c2=O)[C@H](O)[C@@H]1O | 13.5 | > 64 | > 64 | > 64 | 64 (≈ 72.8 µM) | 64 (≈ 72.8 µM) |
| CCCCCCCCCCCCCCC[C@H](NC(=O)c1cnccn1)C(=O)NCCCN[C@H](C(=O)O)[C@H](O[C@@H]1O[C@H](CN)[C@@H](O)[C@H]1O)[C@H]1O[C@@H](n2ccc(=O)[nH]c2=O)[C@H](O)[C@@H]1O | 33.1 | > 64 | > 64 | > 64 | 64 (≈ 72.8 µM) | > 64 |
| CCCCCCCCCCCCCCC[C@H](NC(=O)c1ccc2ccccc2n1)C(=O)NCCCN[C@H](C(=O)O)[C@H](O[C@@H]1O[C@H](CN)[C@@H](O)[C@H]1O)[C@H]1O[C@@H](n2ccc(=O)[nH]c2=O)[C@H](O)[C@@H]1O | 105 | > 64 | > 64 | > 64 | > 64 | > 64 |
| N=C(N)NCCCCCC(=O)NCCCCCC(=O)NCCCN[C@H](C(=O)O)[C@H](O[C@@H]1O[C@H](CN)[C@@H](O)[C@H]1O)[C@H]1O[C@@H](n2ccc(=O)[nH]c2=O)[C@H](O)[C@@H]1O | 1490 | > 64 | > 64 | > 64 | > 64 | > 64 |
| CCCCCCCCC(=O)NCCCCCC(=O)NCCCN[C@H](C(=O)O)[C@H](O[C@@H]1O[C@H](CN)[C@@H](O)[C@H]1O)[C@H]1O[C@@H](n2ccc(=O)[nH]c2=O)[C@H](O)[C@@H]1O | 97.3 | > 64 | > 64 | > 64 | > 64 | > 64 |
| CC(C)CCCC(=O)N[C@@H](CCCNC(=N)N)C(=O)NCCCN[C@H](C(=O)O)[C@H](O[C@@H]1O[C@H](CN)[C@@H](O)[C@H]1O)[C@H]1O[C@@H](n2ccc(=O)[nH]c2=O)[C@H](O)[C@@H]1O | 225 | > 64 | > 64 | > 64 | > 64 | > 64 |
| CCCCCCCCCCC(=O)N[C@@H](CCCNC(=N)N)C(=O)NCCCN[C@H](C(=O)O)[C@H](O[C@@H]1O[C@H](CN)[C@@H](O)[C@H]1O)[C@H]1O[C@@H](n2ccc(=O)[nH]c2=O)[C@H](O)[C@@H]1O | 9.8 | > 64 | > 64 | > 64 | 32 (≈ 38.6 µM) | > 64 |
| CCCCCCCCCCCCCC(=O)N[C@@H](CCCNC(=N)N)C(=O)NCCCN[C@H](C(=O)O)[C@H](O[C@@H]1O[C@H](CN)[C@@H](O)[C@H]1O)[C@H]1O[C@@H](n2ccc(=O)[nH]c2=O)[C@H](O)[C@@H]1O | 2.1 | 16 (≈ 18.3 µM) | 32 (≈ 36.7 µM) | 32 (≈ 36.7 µM) | 16 (≈ 18.3 µM) | 16 (≈ 18.3 µM) |
| C[C@@H](O)[C@H]1C(=O)N2C(C(=O)O)=C(S[C@@H]3CN[C@H](CNS(N)(=O)=O)C3)[C@H](C)[C@H]12 [DORIPENEM] | – | 0.031 (≈ 0.0737 µM) | 0.5 (≈ 1.19 µM) | 0.5 (≈ 1.19 µM) | 0.063 (≈ 0.15 µM) | 0.25 (≈ 0.595 µM) |
